The record followed here is ChEMBL document CHEMBL1138132, “Cyclic urea derivatives as potent NK1 selective antagonists. Part II: Effects of fluoro and benzylic methyl substitutions” (Bioorg Med Chem Lett, 2006).

≈ marks a conversion by molar mass, not a printed value.

The test system of data set [1] is Meriones unguiculatus. Put plainly: Inhibition of Mongolian gerbil foot-tapping at 4 hr time point at 1 mg/kg, po. The class given is functional. The gist of the method: (§1)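 Female Mongolian gerbils dosed orally at 1 mg/kg in 0.4% methylcellulose in distilled water at set pretreatment times (2, 4 or 6 h) before icv injection of NK1 agonist GR73632 (3 pmol in 5 µl) under anesthesia. After recovery, animals were placed in clear boxes and duration of hind-foot tapping was timed over 5 min; expressed as % inhibition.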

For data set [2], the system named is Meriones unguiculatus. As to the kind of experiment: Inhibition of Mongolian gerbil foot-tapping at 2 h time point at 1 mg/kg, po. The data set is classed as functional. Summed up: as §1
Data set [3] deals with T1, Substance-P receptor (Homo sapiens, UniProt P25103). Put plainly: Displacement of [3H]-Sar-Met Substance P from recombinant human NK1 receptor in CHO cells. The data set is classed as cell-based. The gist of the method: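 Membranes from CHO cells expressing recombinant human NK1 receptor; [3H]-Sar-Met Substance P radioligand at concentrations near its experimentally derived Kd. Ki calculated by Cheng–Prusoff equation; values are the average of two or three independent determinations.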
For orientation: In a radioligand displacement assay an active substance lowers the binding of a labelled ligand.

Data set [4] concerns Meriones unguiculatus. Put plainly: Inhibition of Mongolian gerbil foot-tapping at 6 hr time point at 1 mg/kg, po. The class given is functional. Summed up:
as §1

A short description of data set [5]: Solubility in pH 7.4 buffer. The data set is classed as physicochemical.
The target in data set [6] is T1, Substance-P receptor. The following applies: CHO, 3 uM.
Data set [7] can be described thus: Oral bioavailability in rat. The class given is ADME, organism-based. The note with it: in vivo.
The nature of data set [8]: Ratio of drug level in brain against plasma in Mongolian gerbil. The class given is ADME, organism-based, Meriones unguiculatus.
The nature of data set [9]: Ratio of drug level in brain against plasma in rat. The data set is classed as ADME, organism-based.

T1 sequence (P25103 whole entry): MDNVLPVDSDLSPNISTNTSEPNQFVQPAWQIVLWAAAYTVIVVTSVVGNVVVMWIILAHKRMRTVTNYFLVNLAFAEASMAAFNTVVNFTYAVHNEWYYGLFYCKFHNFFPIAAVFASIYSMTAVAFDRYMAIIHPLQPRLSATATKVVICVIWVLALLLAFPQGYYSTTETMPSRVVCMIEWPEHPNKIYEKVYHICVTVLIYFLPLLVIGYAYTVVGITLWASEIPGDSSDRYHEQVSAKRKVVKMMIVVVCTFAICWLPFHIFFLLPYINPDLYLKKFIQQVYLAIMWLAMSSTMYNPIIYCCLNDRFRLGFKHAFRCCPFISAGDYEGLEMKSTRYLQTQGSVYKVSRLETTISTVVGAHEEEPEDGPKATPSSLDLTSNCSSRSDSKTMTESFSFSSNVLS

With `CCN1C[C@@](CO[C@H](C)c2cc(C(F)(F)F)cc(C(F)(F)F)c2)(c2ccc(F)cc2)NC1=O`, the inhibition in vivo at 1 mg/kg came out at 0% in data set [1] and 9% in data set [2]. Also, the Ki in data set [3] turned out to be 0.8 nM.
In the case of `C[C@@H](OC[C@@]1(c2ccccc2)CN(C)C(=O)N1)c1cc(C(F)(F)F)cc(C(F)(F)F)c1`, the inhibition in vivo at 1 mg/kg in data set [1] was found to be 62%; in data set [2], 86%; in data set [4] it was 31%. Also, the Ki in data set [3] is 0.5 nM.
For the compound `C[C@@H](OC[C@@]1(c2ccc(F)cc2)CN(CC(N)=O)C(=O)N1)c1cc(C(F)(F)F)cc(C(F)(F)F)c1`, the inhibition in vivo at 1 mg/kg came to 20% in [1] and 14% in [2]. Also, the Ki in data set [3] came to 0.4 nM.
Turning to `O=C1NC(COCc2cc(C(F)(F)F)cc(C(F)(F)F)c2)(c2ccc(F)cc2)CN1C1CCOCC1` (stereo not drawn), the results for the inhibition in vivo at 1 mg/kg in data set [1] and in data set [2] were 0% and 22%, respectively. The Ki in data set [3] amounted to 6.3 nM.
Consider `C[C@@H](OC[C@@]1(c2ccc(F)cc2)CN(C)C(=O)N1)c1cc(C(F)(F)F)cc(C(F)(F)F)c1`, for which the inhibition in vivo at 1 mg/kg was 57% in [1], 65% in [2] and 63% in data set [4]. Besides, the solubility in [5] came out at 3 µM (≈ 1.39 µg/mL). The inhibition constant Ki in data set [3] is 3.6 nM.
As for `C[C@H](OC[C@]1(c2ccccc2)CNC(=O)N1)c1cc(C(F)(F)F)cc(C(F)(F)F)c1`, the inhibition in data set [6] is 22%.
For `CN1CCC(N2CC(COCc3cc(C(F)(F)F)cc(C(F)(F)F)c3)(c3ccc(F)cc3)NC2=O)CC1` (stereo not drawn), the values for the inhibition in vivo at 1 mg/kg in data set [1] and in data set [2] were 0% and 3%, respectively. Further, in [3], the Ki is 0.4 nM.
In the same order, the values of `O=C1NC(COCc2cc(C(F)(F)F)cc(C(F)(F)F)c2)(c2ccc(F)cc2)CN1C1CCNCC1` (stereo not drawn) are 0%, 0% and 0.9 nM.
In [7], `O=C1NC[C@@](COCc2cc(C(F)(F)F)cc(C(F)(F)F)c2)(c2ccc(F)cc2)N1` displayed a bioavailability of 93%. Further, the inhibition in vivo at 1 mg/kg in data set [1] was found to be 55%; in data set [2] it was 22%; in data set [4], 51%. The Ki in data set [3] turned out to be 2.7 nM. In addition, the Kp in data set [8] turned out to be 16.
On to `CCN1C[C@@](CO[C@H](C)c2cc(C(F)(F)F)cc(C(F)(F)F)c2)(c2ccccc2)NC1=O`, for which the inhibition in vivo at 1 mg/kg worked out at 46% in data set [1] and 45% in data set [2]. Besides, in data set [3], the Ki stood at 1.7 nM.
As for `C[C@@H](OC[C@]1(c2ccccc2)CNC(=O)N1)c1cc(C(F)(F)F)cc(C(F)(F)F)c1`, in data set [3], the Ki was 41 nM.
`C[C@@H](OC[C@@]1(c2ccc(F)cc2)CNC(=O)N1)c1cc(C(F)(F)F)cc(C(F)(F)F)c1`: the figures for the inhibition in vivo at 1 mg/kg in [1], in [2] and in data set [4] were 44%, 40% and 41%, respectively. Moreover, the Ki in data set [3] was determined as 1.5 nM.
As to `C[C@@H](OC[C@@]1(c2ccccc2)CNC(=O)N1)c1cc(C(F)(F)F)cc(C(F)(F)F)c1`, the bioavailability in [7] amounted to 100%. In addition, the Kp in [9] is 4.4; in data set [8], 10. Besides, the inhibition in vivo at 1 mg/kg in [1] worked out at 57%; in data set [2], 35%; in [4], 48%. The Ki in [3] was found to be 0.6 nM.
For the compound `O=C1NC[C@](COCc2cc(C(F)(F)F)cc(C(F)(F)F)c2)(c2ccc(F)cc2)N1`, in data set [3], the Ki worked out at 89 nM.
For the compound `CC(C)N1C[C@@](CO[C@H](C)c2cc(C(F)(F)F)cc(C(F)(F)F)c2)(c2ccccc2)NC1=O`, the Ki in data set [3] was 3.1 nM.
Same read-out and setting: under `C[C@H](OC[C@@]1(c2ccccc2)CNC(=O)N1)c1cc(C(F)(F)F)cc(C(F)(F)F)c1` stands 93 nM.
With `O=C1NC(COCc2cc(C(F)(F)F)cc(C(F)(F)F)c2)(c2ccc(F)cc2)CN1CCN1CCCC1` (stereo not drawn), the values for the inhibition in vivo at 1 mg/kg in data set [1], in data set [2] and in data set [4] were 0%, 2% and 0%, respectively.
As to `O=C1NC[C@@](COCc2cc(C(F)(F)F)cc(C(F)(F)F)c2)(c2ccccc2)N1`, the values for the Kp in data set [9] and in data set [8] were 4 and 18, respectively. Besides, the inhibition in vivo at 1 mg/kg in data set [1] was 12%; in [2], 54%. Further, in [3], the Ki is 6 nM.
Consider `O=C1NCC(COCc2cc(C(F)(F)F)cc(C(F)(F)F)c2)(c2ccc(F)cc2)N1` (stereo not drawn), for which, in data set [3], the Ki was determined as 4.5 nM.

One may read the inhibition in vivo as the share of the control response that was lost under treatment. A lower inhibition in vivo goes with little suppression. Broadly, the Ki is the equilibrium dissociation constant of an inhibitor or competing ligand from its target. In general, solubility refers to the dissolved amount per volume that the medium holds. The inhibition is the relative decrease from the control value, in per cent. Read a low inhibition as little suppression. The bioavailability is dose-corrected exposure relative to a reference, in per cent. A lower bioavailability goes with poor availability. Broadly, the Kp is tissue or fluid exposure divided by exposure in the circulation.
